Measured values reported in ChEMBL document CHEMBL3351316, “Scaffold hopping approach on the route to selective tankyrase inhibitors” (Eur J Med Chem, 2014).
Active and inactive are the calls of the source. The rule behind the calls is not given here.

Tests used:
[1] = target: T1, Poly [ADP-ribose] polymerase tankyrase-2 (Homo sapiens, UniProt Q9H2K2); assay: Inhibition of GST-tagged human recombinant TNKS2 incubated for 1 hr using NAD+, biotinylated NAD+ and activated DNA by luminescence based assay
T1 sequence (Q9H2K2 whole entry): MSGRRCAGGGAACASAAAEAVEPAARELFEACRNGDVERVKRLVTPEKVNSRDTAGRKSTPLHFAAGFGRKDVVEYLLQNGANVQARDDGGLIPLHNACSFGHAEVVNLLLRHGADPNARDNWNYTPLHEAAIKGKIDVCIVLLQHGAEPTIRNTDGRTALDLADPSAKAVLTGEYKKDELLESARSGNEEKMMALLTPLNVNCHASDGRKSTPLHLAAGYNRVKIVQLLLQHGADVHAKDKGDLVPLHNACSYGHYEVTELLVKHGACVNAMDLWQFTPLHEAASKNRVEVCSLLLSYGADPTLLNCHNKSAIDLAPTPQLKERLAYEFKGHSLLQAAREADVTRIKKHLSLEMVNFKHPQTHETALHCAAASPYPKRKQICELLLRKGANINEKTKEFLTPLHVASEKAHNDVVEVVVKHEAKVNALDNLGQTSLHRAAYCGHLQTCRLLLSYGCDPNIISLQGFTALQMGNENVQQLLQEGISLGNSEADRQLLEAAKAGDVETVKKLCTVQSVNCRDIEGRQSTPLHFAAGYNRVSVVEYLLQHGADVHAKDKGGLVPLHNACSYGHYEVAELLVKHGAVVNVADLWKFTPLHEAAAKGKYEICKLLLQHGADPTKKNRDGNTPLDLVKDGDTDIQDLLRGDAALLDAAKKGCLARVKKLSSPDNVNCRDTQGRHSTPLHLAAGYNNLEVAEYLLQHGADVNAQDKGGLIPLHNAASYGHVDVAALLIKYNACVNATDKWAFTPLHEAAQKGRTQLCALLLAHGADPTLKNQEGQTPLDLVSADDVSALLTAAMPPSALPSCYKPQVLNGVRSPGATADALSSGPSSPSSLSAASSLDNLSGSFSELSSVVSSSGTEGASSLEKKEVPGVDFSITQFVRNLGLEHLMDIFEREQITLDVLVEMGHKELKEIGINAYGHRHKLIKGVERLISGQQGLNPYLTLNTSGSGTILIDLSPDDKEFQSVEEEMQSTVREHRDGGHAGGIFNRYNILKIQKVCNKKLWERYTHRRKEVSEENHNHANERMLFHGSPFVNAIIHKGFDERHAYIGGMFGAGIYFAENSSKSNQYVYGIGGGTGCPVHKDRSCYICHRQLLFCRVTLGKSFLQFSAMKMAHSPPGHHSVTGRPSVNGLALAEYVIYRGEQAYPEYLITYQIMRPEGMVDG

[2] = target: T2, Protein mono-ADP-ribosyltransferase PARP8 (Homo sapiens) (UniProt Q8N3A8); assay: Inhibition of human recombinant PARP8 at 10 uM incubated for 1 hr using NAD+, biotinylated NAD+ and activated DNA by luminescence based assay
T2 sequence (whole entry): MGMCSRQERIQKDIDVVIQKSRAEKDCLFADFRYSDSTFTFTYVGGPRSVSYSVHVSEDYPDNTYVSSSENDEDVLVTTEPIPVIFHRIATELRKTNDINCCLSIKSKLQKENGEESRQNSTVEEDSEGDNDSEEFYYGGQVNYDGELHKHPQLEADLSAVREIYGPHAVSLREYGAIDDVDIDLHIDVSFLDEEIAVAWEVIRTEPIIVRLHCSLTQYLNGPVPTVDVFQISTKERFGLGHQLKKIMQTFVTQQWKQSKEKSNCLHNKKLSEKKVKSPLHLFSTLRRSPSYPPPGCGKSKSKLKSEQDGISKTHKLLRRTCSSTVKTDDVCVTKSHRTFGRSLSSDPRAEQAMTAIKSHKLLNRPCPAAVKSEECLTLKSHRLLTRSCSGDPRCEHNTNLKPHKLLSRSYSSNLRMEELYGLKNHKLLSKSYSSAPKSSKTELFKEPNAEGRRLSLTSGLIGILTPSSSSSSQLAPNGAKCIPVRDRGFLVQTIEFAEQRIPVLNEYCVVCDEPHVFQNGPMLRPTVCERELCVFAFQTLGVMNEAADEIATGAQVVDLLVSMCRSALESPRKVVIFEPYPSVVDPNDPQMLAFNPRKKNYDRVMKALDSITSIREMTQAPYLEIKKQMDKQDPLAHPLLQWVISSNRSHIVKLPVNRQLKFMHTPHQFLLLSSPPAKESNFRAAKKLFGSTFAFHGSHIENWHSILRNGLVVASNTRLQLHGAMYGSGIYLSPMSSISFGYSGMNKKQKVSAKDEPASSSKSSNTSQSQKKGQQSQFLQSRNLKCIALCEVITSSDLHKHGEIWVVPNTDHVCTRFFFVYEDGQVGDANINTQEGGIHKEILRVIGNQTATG
In short: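 Recombinant PARP enzyme reactions were run in duplicate for 1 h at rt on histone-coated plates in Tris·HCl pH 8.0 buffer with NAD+, biotinylated NAD+ and activated DNA. Detection used streptavidin-HRP for 30 min at rt, then a chemiluminescent developer. % inhibition = 100 − % activity, scaled between the no-compound (100%) and no-enzyme (0%) signals.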

DLD-1 = assay: Growth inhibition of human DLD1 cells at 1 uM to 10 uM; format: functional, cell-based
In short: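 DLD-1 colorectal cancer cells seeded at 5 × 10^3 in a colony growth assay. Cells were dosed daily with 1, 5 or 10 μM compound in DMSO, with DMSO alone as the negative control. After 10 days cells were fixed in 10% methanol/acetic acid, stained with 1% crystal violet and quantified by image analysis. Mean ± SEM of at least three independent experiments.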

CC(C)(C)c1ccc(-c2nc3c(sc4ccccc43)c(=O)[nH]2)cc1
IC50 [1]: 0.0286 µM
inhibition [2]: 3%
growth inhibition (GI) (DLD-1): Active
